Test results reported in ChEMBL document CHEMBL3286205, “Optimization of diaryl amine derivatives as kinesin spindle protein inhibitors” (Bioorg Med Chem, 2014).
In brackets after ≈: the same amount, converted by molar mass.

Key:
[1] = Thermodynamic solubility of the compound in 50% EtOH/1/15 M phosphate buffer at pH 7.4 after 48 hrs by HPLC analysis; type: physicochemical; details: read-out: Therm_solubility
Summary of the method: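 Solid compound in 0.5 mL of 1/15 M phosphate buffer (pH 7.4) plus 0.5 mL EtOH was shaken 48 h at 25 °C and filtered. m-Cresol internal standard was added (0.05 mg/mL final), the sample diluted in DMF and analysed by HPLC-UV at 254 nm. Concentration came from the peak-area ratio against a calibration curve, corrected for dilution.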

[2] = Thermodynamic solubility of the compound in 1/15 M phosphate buffer at pH 7.4 after 48 hrs by HPLC analysis; type: physicochemical; details: read-out: Therm_solubility
Summary of the method: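 Solid compound in 1.0 mL of 1/15 M phosphate buffer (pH 7.4) was shaken 48 h at 25 °C and filtered. m-Cresol internal standard was added (0.05 mg/mL final), the sample diluted in DMF and run on HPLC with UV at 254 nm. Concentration came from the sample/standard peak-area ratio against a calibration curve, corrected for dilution.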

[3] = biological target: T1, Kinesin-like protein KIF11 (Homo sapiens, UniProt P52732); experiment: Inhibition of C-terminal His-tagged KSP ATPase motor domain (unknown origin) expressed in bacteria incubated for 30 mins prior to ATP addition measured after 15 mins by luminescence assay
T1 sequence (P52732 whole entry): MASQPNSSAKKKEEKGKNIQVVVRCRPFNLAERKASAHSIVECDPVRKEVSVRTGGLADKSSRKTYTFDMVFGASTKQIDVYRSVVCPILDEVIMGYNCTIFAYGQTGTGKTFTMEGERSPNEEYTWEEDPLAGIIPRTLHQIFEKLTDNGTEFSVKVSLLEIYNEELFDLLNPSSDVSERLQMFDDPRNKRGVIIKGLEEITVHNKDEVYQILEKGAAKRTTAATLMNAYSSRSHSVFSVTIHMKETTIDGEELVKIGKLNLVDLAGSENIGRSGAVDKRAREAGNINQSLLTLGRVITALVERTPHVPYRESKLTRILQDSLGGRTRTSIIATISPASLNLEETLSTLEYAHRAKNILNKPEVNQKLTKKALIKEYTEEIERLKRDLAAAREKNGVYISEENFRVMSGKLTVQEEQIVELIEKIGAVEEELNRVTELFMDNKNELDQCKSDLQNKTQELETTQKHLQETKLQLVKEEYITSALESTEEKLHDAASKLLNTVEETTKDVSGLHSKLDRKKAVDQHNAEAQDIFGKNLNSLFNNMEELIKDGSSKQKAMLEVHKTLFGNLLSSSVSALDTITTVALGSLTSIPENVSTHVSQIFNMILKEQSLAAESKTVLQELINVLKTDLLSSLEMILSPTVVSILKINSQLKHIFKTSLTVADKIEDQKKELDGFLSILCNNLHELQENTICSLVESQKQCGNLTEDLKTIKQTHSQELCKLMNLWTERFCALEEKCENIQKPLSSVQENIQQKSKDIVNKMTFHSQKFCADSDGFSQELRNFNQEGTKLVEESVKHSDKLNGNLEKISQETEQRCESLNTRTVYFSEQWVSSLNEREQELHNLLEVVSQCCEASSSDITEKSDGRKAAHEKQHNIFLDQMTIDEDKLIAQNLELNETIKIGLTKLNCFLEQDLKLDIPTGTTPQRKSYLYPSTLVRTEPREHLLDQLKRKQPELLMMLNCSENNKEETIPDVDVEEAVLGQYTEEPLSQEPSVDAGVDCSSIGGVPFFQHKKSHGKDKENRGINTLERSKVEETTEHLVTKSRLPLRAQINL

[4] = Retention time of the compound by HPLC analysis; type: physicochemical
Summary of the method: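 Reverse-phase C18 HPLC (4.6 × 250 mm), eluted with a linear 30–70% MeCN gradient over 40 min in 0.1% TFA.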

HCT-116 = experiment: Antiproliferative activity against human HCT116 cells assessed as growth inhibition after 72 hrs by MTS assay; type: functional, cell-based; details: HCT-116, 72 h
Summary of the method: (§1)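 Media with 10% FBS at 37 °C, 5% CO2: A549 in DMEM (500 cells/well), HCT-116 in McCoy's 5A and MCF-7 in EMEM (5000 cells/well each). Cells settled 6 h, then got graded compound concentrations (0.1% final DMSO) for 72 h. After washing into phenol-red-free medium (1 h), MTS was added for 40 min and A490 read. IC50 came from mean inhibition rates of ≥3 experiments.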

MCF7 = experiment: Antiproliferative activity against human MCF7 cells assessed as growth inhibition after 72 hrs by MTS assay; type: functional, cell-based; details: MCF7, 72 h; summary of the method: as §1
A549 = experiment: Antiproliferative activity against human A549 cells assessed as growth inhibition after 72 hrs by MTS assay; type: functional, cell-based; details: A549, 72 h; summary of the method: as §1

## FC(F)(F)c1ccc2c(c1)[nH]c1ccccc12
[1]
  solubility thermodynamic at 48 h: 424 µg/mL (≈ 1800 µM)
[2]
  solubility thermodynamic at 48 h: < 1 µg/mL

## FC(F)(F)c1ccc2c(c1)[nH]c1cnccc12
[1]
  solubility thermodynamic at 48 h: 472 µg/mL (≈ 2000 µM)
[2]
  solubility thermodynamic at 48 h: < 1 µg/mL

## FC(F)(F)c1ccc2c(c1)[nH]c1ccncc12
[1]
  solubility thermodynamic at 48 h: 1760 µg/mL (≈ 7450 µM)
[2]
  solubility thermodynamic at 48 h: 3.16 µg/mL (≈ 13.4 µM)

## FC(F)(F)c1cccc(Nc2cccnc2)c1
[1]
  solubility thermodynamic at 48 h: 14300 µg/mL (≈ 60000 µM)
[3]
  IC50: 7 µM
[2]
  solubility thermodynamic at 48 h: 10.8 µg/mL (≈ 45.3 µM)

## FC(F)(F)c1cccc(Nc2ccncc2)c1
[1]
  solubility thermodynamic at 48 h: 24000 µg/mL (≈ 101000 µM)
[3]
  IC50: > 6.3 µM
[2]
  solubility thermodynamic at 48 h: 264 µg/mL (≈ 1110 µM)

## Nc1ccc2c(c1)[nH]c1cc(C(F)(F)F)ccc12
[3]
  IC50: 0.27 µM

## CC(=O)Nc1ccc2c(c1)[nH]c1cc(C(F)(F)F)ccc12
[3]
  IC50: 0.085 µM

## O=[N+]([O-])c1ccc2[nH]c3cc(C(F)(F)F)ccc3c2c1
[3]
  IC50: 0.043 µM

## Nc1ccc2[nH]c3cc(C(F)(F)F)ccc3c2c1
[3]
  IC50: 0.55 µM

## O=[N+]([O-])c1cccc(Nc2cccc(C(F)(F)F)c2)c1
[3]
  IC50: > 6.3 µM

## Nc1cccc(Nc2cccc(C(F)(F)F)c2)c1
[3]
  IC50: > 6.3 µM

## NC(=O)Nc1cccc(Nc2cccc(C(F)(F)F)c2)c1
[3]
  IC50: > 6.3 µM

## O=[N+]([O-])c1ccc(Nc2cccc(C(F)(F)F)c2)cc1
[3]
  IC50: 3.2 µM

## Nc1ccc(Nc2cccc(C(F)(F)F)c2)cc1
[3]
  IC50: > 6.3 µM

## NC(=O)Nc1ccc(Nc2cccc(C(F)(F)F)c2)cc1
[3]
  IC50: 0.39 µM

## O=C1CCc2cc(Nc3cccc(C(F)(F)F)c3)ccc2N1
[4]
  Retention_time: 24.4 min
HCT-116
  IC50: 8.9 µM
MCF7
  IC50: 11 µM
[1]
  solubility thermodynamic at 48 h: 1800 µg/mL (≈ 5880 µM)
[3]
  IC50: 0.045 µM
A549
  IC50: 4.2 µM
[2]
  solubility thermodynamic at 48 h: < 1 µg/mL

## O=C1CCc2cc(Oc3cccc(C(F)(F)F)c3)ccc2N1
[3]
  IC50: 2 µM

## O=C1CCc2cc(Sc3cccc(C(F)(F)F)c3)ccc2N1
[3]
  IC50: > 6.3 µM

## O=C1CCc2cc(Nc3ccc(C(F)(F)F)cc3)ccc2N1
[3]
  IC50: 0.33 µM

## O=C1CCc2cc(Oc3ccc(C(F)(F)F)cc3)ccc2N1
[3]
  IC50: > 6.3 µM

## O=C1CCc2cc(Sc3ccc(C(F)(F)F)cc3)ccc2N1
[3]
  IC50: > 6.3 µM

## O=C1CCc2cc(Nc3ccccc3C(F)(F)F)ccc2N1
[3]
  IC50: > 6.3 µM

## O=C1CCc2cc(Nc3ccccc3)ccc2N1
[3]
  IC50: > 6.3 µM

## CCc1cccc(Nc2ccc3c(c2)CCC(=O)N3)c1
[3]
  IC50: 0.81 µM

## CC(C)c1cccc(Nc2ccc3c(c2)CCC(=O)N3)c1
[3]
  IC50: 0.43 µM

## CC(C)(C)c1cccc(Nc2ccc3c(c2)CCC(=O)N3)c1
[3]
  IC50: 0.16 µM

## O=C1CCc2cc(Nc3cc(C(F)(F)F)cc(C(F)(F)F)c3)ccc2N1
[3]
  IC50: > 6.3 µM

## O=C1CCc2cc(Nc3cccc(-c4ccccc4)c3)ccc2N1
[3]
  IC50: > 6.3 µM

## O=C1CCc2cc(Nc3cccc(Oc4ccccc4)c3)ccc2N1
[3]
  IC50: > 6.3 µM

## COc1cccc(Nc2ccc3c(c2)CCC(=O)N3)c1
[3]
  IC50: > 6.3 µM

## O=C1CCc2cc(Nc3cccc(OC(F)(F)F)c3)ccc2N1
[3]
  IC50: 1.2 µM

## O=C1CCc2cc(Nc3cccc(O)c3)ccc2N1
[3]
  IC50: > 6.3 µM

## O=C1CCc2cc(Nc3cccc([N+](=O)[O-])c3)ccc2N1
[3]
  IC50: 0.44 µM

## Nc1cccc(Nc2ccc3c(c2)CCC(=O)N3)c1
[3]
  IC50: > 6.3 µM

## COC(=O)c1cccc(Nc2ccc3c(c2)CCC(=O)N3)c1
[3]
  IC50: > 6.3 µM

## O=C1CCc2cc(Nc3cccc(C(=O)O)c3)ccc2N1
[3]
  IC50: > 6.3 µM

## O=C1CCc2cc(Nc3cc(C(F)(F)F)ccn3)ccc2N1
[4]
  Retention_time: 7 min
HCT-116
  IC50: 4.4 µM
MCF7
  IC50: 8 µM
[1]
  solubility thermodynamic at 48 h: 3510 µg/mL (≈ 11400 µM)
[3]
  IC50: 0.068 µM
A549
  IC50: 2.5 µM
[2]
  solubility thermodynamic at 48 h: 6.12 µg/mL (≈ 19.9 µM)

## O=C1CCc2ccc(Nc3cccc(C(F)(F)F)c3)cc2N1
[3]
  IC50: > 6.3 µM

## O=C1COc2ccc(Nc3cccc(C(F)(F)F)c3)cc2N1
[3]
  IC50: > 6.3 µM

## O=c1ccc2ccc(Nc3cccc(C(F)(F)F)c3)cc2[nH]1
[3]
  IC50: 4.6 µM

## O=C1CCc2c(cccc2Nc2cccc(C(F)(F)F)c2)N1
[3]
  IC50: > 6.3 µM

## O=C1Cc2cc(Nc3cccc(C(F)(F)F)c3)ccc2N1
[3]
  IC50: 3.6 µM

## O=c1[nH]c2ccc(Nc3cccc(C(F)(F)F)c3)cc2o1
[3]
  IC50: > 6.3 µM

## O=c1[nH]c2ccc(Nc3cccc(C(F)(F)F)c3)cc2s1
[3]
  IC50: 0.81 µM

## O=C1COc2cc(Nc3cccc(C(F)(F)F)c3)ccc2N1
[3]
  IC50: 0.29 µM

## O=C1CSc2cc(Nc3cccc(C(F)(F)F)c3)ccc2N1
[4]
  Retention_time: 28.2 min
HCT-116
  IC50: 6.8 µM
MCF7
  IC50: 6.5 µM
[1]
  solubility thermodynamic at 48 h: 1700 µg/mL (≈ 5240 µM)
[3]
  IC50: 0.051 µM
A549
  IC50: 4.1 µM
[2]
  solubility thermodynamic at 48 h: < 1 µg/mL

## CN1C(=O)CCc2cc(Nc3cccc(C(F)(F)F)c3)ccc21
[3]
  IC50: > 6.3 µM

## FC(F)(F)c1cccc(Nc2ccc3c(c2)CCC(=S)N3)c1
[3]
  IC50: 0.19 µM

## O=C1CCCc2cc(Nc3cccc(C(F)(F)F)c3)ccc2N1
[4]
  Retention_time: 27 min
HCT-116
  IC50: 5.7 µM
MCF7
  IC50: 3.9 µM
[1]
  solubility thermodynamic at 48 h: 7390 µg/mL (≈ 23100 µM)
[3]
  IC50: 0.05 µM
A549
  IC50: 4.5 µM
[2]
  solubility thermodynamic at 48 h: < 1 µg/mL

## O=C1CCc2cc(Nc3cccc(C(F)(F)F)c3)cc(F)c2N1
[3]
  IC50: 0.43 µM

## O=C1CCc2cc(Nc3cccc(C(F)(F)F)c3)c(F)cc2N1
[3]
  IC50: 0.92 µM

## O=C1CSc2cc(Nc3cc(C(F)(F)F)ccn3)ccc2N1
[4]
  Retention_time: 13.8 min
HCT-116
  IC50: 2.6 µM
MCF7
  IC50: 2.8 µM
[1]
  solubility thermodynamic at 48 h: 669 µg/mL (≈ 2060 µM)
[3]
  IC50: 0.035 µM
A549
  IC50: 1.5 µM
[2]
  solubility thermodynamic at 48 h: 1.11 µg/mL (≈ 3.41 µM)

## O=C1CCCc2cc(Nc3cc(C(F)(F)F)ccn3)ccc2N1
[4]
  Retention_time: 10.8 min
HCT-116
  IC50: 6.5 µM
MCF7
  IC50: 9.1 µM
[1]
  solubility thermodynamic at 48 h: 4820 µg/mL (≈ 15000 µM)
[3]
  IC50: 0.05 µM
A549
  IC50: 5 µM
[2]
  solubility thermodynamic at 48 h: 8.07 µg/mL (≈ 25.1 µM)
